Results: ChEMBL document CHEMBL2021847, “Identification of fused-ring alkanoic acids with improved pharmacokinetic profiles that act as G protein-coupled receptor 40/free fatty acid receptor 1 agonists” (J Med Chem, 2012)
Active and inactive are the calls of the source. The calls are words filed in the database; no cut-off is given here.

What was measured:
[1] = target: T1, Free fatty acid receptor 1 (Homo sapiens, UniProt O14842); assay: Agonist activity at human […] receptor expressed in CHO cells assessed as increase in intracellular calcium concentration after 90 secs by FLIPR assay in presence of 0.1% BSA; type: functional, cell-based
T1 sequence (O14842 whole entry): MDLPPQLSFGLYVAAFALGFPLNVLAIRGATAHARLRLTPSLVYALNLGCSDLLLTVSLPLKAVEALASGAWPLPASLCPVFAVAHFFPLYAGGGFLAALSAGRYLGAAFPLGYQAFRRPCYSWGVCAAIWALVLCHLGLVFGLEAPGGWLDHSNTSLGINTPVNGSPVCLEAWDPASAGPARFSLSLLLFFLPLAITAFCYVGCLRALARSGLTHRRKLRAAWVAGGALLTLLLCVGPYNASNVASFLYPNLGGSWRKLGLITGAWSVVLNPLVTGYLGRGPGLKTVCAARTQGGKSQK
Method in brief: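 CHO dhfr cells stably expressing human GPR40/FFA1 (NM_005303) plated and held overnight at 37 °C in 5% CO2. Loaded 60 min at 37 °C with Fluo 4-AM 2.5 μg/mL, probenecid 2.5 mmol/L and 0.1% fatty acid-free BSA. Compounds added over a concentration range, Ca2+ rise followed 90 s. Response scaled between vehicle (0%) and 10 μM γ-linolenic acid (100%).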

[2] = target: T1, Free fatty acid receptor 1; assay: Displacement of 3-[4-({2',6'-dimethyl-6-[(4-[3H])-phenylmethoxy]biphenyl-3-yl}methoxy)phenyl] propanoic acid from human GPR40 receptor expressed in CHO cells after 90 mins by scintillation counting in presence of 0.2% BSA; type: cell-based
Method in brief: (§1)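 Membranes from CHO lines stably expressing human or rat GPR40/FFA1, in Tris-HCl pH 7.5 with EDTA, protease inhibitors, 0.05% CHAPS and 0.2% fatty acid-free BSA. Tritiated ligand at 2 or 6 nmol/L with graded test compound, 90 min at room temperature. Filter harvest, scintillation counting. Nonspecific binding with 10 μmol/L unlabeled ligand. IC50 by nonlinear regression, Ki via Cheng–Prusoff with measured Kd. Averages of n = 2 or 3.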

[3] = target: Free fatty acid receptor 1 (Rattus norvegicus, UniProt Q8K3T4); assay: Displacement of 3-[4-({2',6'-dimethyl-6-[(4-[3H])-phenylmethoxy]biphenyl-3-yl}methoxy)phenyl] propanoic acid from rat GPR40 receptor expressed in CHO cells after 90 mins by scintillation counting in presence of 0.2% BSA; type: cell-based; method in brief: as §1
Free fatty acid receptor 1 (Rattus norvegicus, UniProt Q8K3T4), sequence (Q8K3T4 whole entry): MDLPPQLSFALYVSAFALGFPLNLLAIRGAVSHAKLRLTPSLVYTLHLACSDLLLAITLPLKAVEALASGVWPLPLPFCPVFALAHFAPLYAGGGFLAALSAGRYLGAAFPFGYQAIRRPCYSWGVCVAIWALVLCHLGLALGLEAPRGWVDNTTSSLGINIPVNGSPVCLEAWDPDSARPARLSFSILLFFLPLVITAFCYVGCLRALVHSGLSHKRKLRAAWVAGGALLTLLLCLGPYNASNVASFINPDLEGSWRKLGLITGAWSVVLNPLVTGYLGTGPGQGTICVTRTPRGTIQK

[4] = Octanol-water partition coefficient, log D of the compound at pH 7.4 by reverse-phase liquid chromatography; type: physicochemical
[5] = target: T1, Free fatty acid receptor 1; assay: Agonist activity at human […] receptor expressed in CHO cells assessed as increase in intracellular calcium concentration at 10 uM after 90 secs by FLIPR assay in presence of 0.1% BSA relative to control; type: functional, cell-based
Method in brief: (§2)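 CHO dhfr cells stably expressing human GPR40/FFA1 (NM_005303) plated, incubated overnight at 37 °C in 5% CO2. Loaded 60 min at 37 °C with Fluo 4-AM (2.5 μg/mL), probenecid (2.5 mmol/L), 0.1% fatty acid-free BSA. Ca2+ rise monitored by FLIPR for 90 s after compound addition. Response expressed as % of 10 μM γ-linolenic acid response, vehicle-corrected.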

[6] = target: T1, Free fatty acid receptor 1; assay: Agonist activity at human […] receptor expressed in CHO cells assessed as increase in intracellular calcium concentration at 1 uM after 90 secs by FLIPR assay in presence of 0.1% BSA relative to control; type: functional, cell-based; method in brief: as §2
Rattus norvegicus [7] = assay: Antidiabetic activity in Wistar fatty rat assessed as decrease in plasma glucose level at 1 to 10 mg/kg, po administered as single dose 1 hr prior to glucose challenge measured after 120 mins by OGTT; type: functional, organism-based
Method in brief: (§3)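 Female Wistar fatty rats aged 17−19 weeks, fasted overnight. Dosed orally in 0.5% methylcellulose (vehicle control), then given oral glucose 1 g/kg 1 h later. Tail-vein blood taken pre-dose, at 0, and at 10, 30, 60 and 120 min. Glucose by autoanalyzer, insulin by RIA. Glucose AUC0−120 min and incremental insulin AUC0−120 min calculated. n = 6, one-tailed Williams test versus vehicle.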

Rattus norvegicus [8] = assay: Antidiabetic activity in Wistar fatty rat assessed as increase in plasma insulin level at 1 to 10 mg/kg, po administered as single dose 1 hr prior to glucose challenge measured after 120 mins by OGTT; type: functional, organism-based; method in brief: as §3
Rattus norvegicus [9] = assay: Antidiabetic activity in po dosed Wistar fatty rat assessed as decrease in plasma glucose level administered as single dose 1 hr prior to glucose challenge measured after 120 mins by OGTT; type: functional; conditions: read-out: MED; method in brief: as §3
Rattus norvegicus [10] = assay: Antidiabetic activity in po dosed Wistar fatty rat assessed as increase in plasma insulin level administered as single dose 1 hr prior to glucose challenge measured after 120 mins by OGTT; type: functional; conditions: read-out: MED; method in brief: as §3
Rattus norvegicus [11] = assay: Antidiabetic activity in Wistar fatty rat assessed as decrease in plasma glucose level at 10 mg/kg, po administered as single dose 4 hrs prior to glucose challenge measured after 120 mins by OGTT; type: functional, organism-based; set-up: dose 10 mg/kg
Method in brief: (§4)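 Female Wistar fatty rats aged 17−19 weeks, fasted overnight. Given compound orally (10 mg/kg) or vehicle (0.5% methylcellulose), with oral glucose 1 g/kg 4 h later. Tail-vein sampling pre-dose, at 0, and at 10–120 min. Glucose by autoanalyzer, insulin by RIA.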

Rattus norvegicus [12] = assay: Antidiabetic activity in Wistar fatty rat assessed as increase in plasma insulin level at 10 mg/kg, po administered as single dose 4 hrs prior to glucose challenge measured after 120 mins by OGTT; type: functional, organism-based; set-up: dose 10 mg/kg; method in brief: as §4

| SMILES | EC50 [1] | Ki [2] | Ki [3] | chromatographic logD [4] | further results |
| --- | --- | --- | --- | --- | --- |
| Cc1cc(C)c(-c2cccc(COc3ccc4c(c3)OCC4CC(=O)O)c2)c(C)c1 (centres undefined) | 33 nM | 36 nM | 130 nM | 4.47 |  |
| Cc1cccc(C)c1-c1cccc(COc2ccc3c(c2)OCC3CC(=O)O)c1 (centres undefined) | 27 nM |  |  | 3.88 |  |
| Cc1cccc(C)c1-c1cccc(COc2ccc3c(c2)CCCCC3CC(=O)O)c1 (centres undefined) | 940 nM |  |  | 5.02 |  |
| CCOCCOc1cc(C)c(-c2cccc(COc3ccc4c(c3)CC(CC(=O)O)C4)c2)c(C)c1 (centres undefined) | 84 nM | 270 nM | > 10000 nM | 4.39 |  |
| Cc1cccc(C)c1-c1cccc(COc2ccc3c(c2)CCC3CC(=O)O)c1 (centres undefined) | 33 nM |  |  | 4.4 |  |
| Cc1ccc2ccccc2c1-c1cccc(COc2ccc3c(c2)OCC3CC(=O)O)c1 (centres undefined) | 21 nM | 41 nM | 470 nM | 4.33 |  |
| Cc1cccc(C)c1-c1cccc(COc2ccc3c(ccn3CC(=O)O)c2)c1 |  | > 10000 nM | > 10000 nM | 3.93 | Efficacy [5]: 101%; Efficacy [6]: 2% |
| CCOCCOc1cc(C)c(-c2cccc(COc3ccc4c(c3)CCC(C(=O)O)C4)c2)c(C)c1 (centres undefined) | 140 nM | 280 nM | > 10000 nM | 4.33 |  |
| CCOCCOc1cc(C)c(-c2cccc(COc3ccc4c(c3)CCC(CC(=O)O)C4)c2)c(C)c1 (centres undefined) | 510 nM | 2100 nM | > 10000 nM | 4.67 |  |
| Cc1cccc(C)c1-c1cccc(COc2ccc3c(n2)CCC3CC(=O)O)c1 (centres undefined) | 570 nM | > 10000 nM | > 10000 nM | 3.88 |  |
| O=C(O)CC1COc2cc(OCc3cccc(-c4csc5ccccc45)c3)ccc21 (centres undefined) | 39 nM | 290 nM | > 10000 nM | 3.99 |  |
| CCOCCOc1cc(C)c(-c2cccc(CNc3ccc4c(c3)OCC4CC(=O)O)c2)c(C)c1 (centres undefined) | 48 nM | 43 nM | 110 nM | 3.13 |  |
| CCOCCOc1cc(C)c(-c2cccc(COc3ccc4c(c3)CC(=O)N4CC(=O)O)c2)c(C)c1 |  | > 10000 nM | > 10000 nM | 3.41 | Efficacy [5]: 59%; Efficacy [6]: 2% |
| Cc1cccc(C)c1-c1cccc(COc2ccc3c(CC(=O)O)coc3c2)c1 | 4900 nM |  |  | 4.04 |  |
| O=C(O)CC1COc2cc(OCc3cccc(-c4ccc5sccc5c4)c3)ccc21 (centres undefined) | 180 nM | 570 nM | > 10000 nM | 3.97 |  |
| CCOCCOc1cc(C)c(-c2cccc(COc3ccc4c(c3)CC(C(=O)O)C4)c2)c(C)c1 (centres undefined) | 960 nM | > 10000 nM | > 10000 nM | 4.11 |  |
| CCOCCOc1cc(C)c(-c2cccc(COc3ccc4c(c3)COC4CC(=O)O)c2)c(C)c1 (centres undefined) | 91 nM | 390 nM | 67 nM | 3.61 |  |
| CCOCCOc1cc(C)c(-c2cccc(COc3ccc4c(c3)OCC4CC(=O)O)c2)c(C)c1 (centres undefined) |  |  | 200 nM | 3.83 | Activity (Rattus norvegicus [7]): Active; Activity (Rattus norvegicus [8]): Active; minimal effective dose (Rattus norvegicus [9]): 10 mg/kg; minimal effective dose (Rattus norvegicus [10]): 10 mg/kg; Activity (Rattus norvegicus [11]): Active; Activity (Rattus norvegicus [12]): Active |
| Cc1ccc(-c2cccc(COc3ccc4c(c3)OCC4CC(=O)O)c2)c(C)c1 (centres undefined) | 29 nM | 57 nM | 1600 nM | 4.15 |  |
| Cc1cccc(C)c1-c1cccc(COc2ccc3c(c2)CC3CC(=O)O)c1 (centres undefined) | 69 nM | 1200 nM | > 10000 nM | 4.12 |  |
| Cc1cccc(C)c1-c1cccc(COc2ccc3c(c2)CCCC3CC(=O)O)c1 (centres undefined) | 27 nM |  |  | 4.7 |  |
| Cc1cc(OCc2ccccc2)cc(C)c1-c1cccc(COc2ccc3c(c2)OCC3CC(=O)O)c1 (centres undefined) | 28 nM | 18 nM | 100 nM | 5.03 |  |
| COc1ccc(COc2ccc3c(c2)OCC3CC(=O)O)cc1-c1c(C)cccc1C (centres undefined) | 24 nM | 130 nM | 1600 nM | 3.31 |  |
| Cc1cccc(C)c1-c1cccc(COc2ccc3c(c2)OCCC(C(=O)O)C3)c1 (centres undefined) | 70 nM |  |  | 4.05 |  |
| Cc1cccc(C)c1-c1cc(COc2ccc3c(c2)OCC3CC(=O)O)ccc1OCc1ccccc1 (centres undefined) | 10 nM | 6.9 nM | 170 nM | 4.53 |  |
